Shown are actives, neighbours in structure and some others; about 3.5% of the full set was active somewhere.
STAT1 activator: increases IFN-gamma driven STAT1 reporter signal; NIH 3T3 STAT1-luciferase reporter, luminescence; 100% = IFN-gamma alone, no compound; activation (% of control), % at 5.5 µM; actives 2.6% (n = 200,000); AID 932;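 active means activation above the screen-wide mean activation plus 3 SD, cut at about 130% in these data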
FLuc inhib CS: counter-screen for luciferase assay inhibitors: firefly luciferase inhibition | actives 1.5% (n = 200,000) | AID 1006 | inhibition, % at 10 µM | ATPLite firefly luciferase biochemical luminescence, 10 min;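 active means inhibition above about 50% when tested at 10 µM, limit read from the data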
Target sequence (P08659 whole entry, looked up): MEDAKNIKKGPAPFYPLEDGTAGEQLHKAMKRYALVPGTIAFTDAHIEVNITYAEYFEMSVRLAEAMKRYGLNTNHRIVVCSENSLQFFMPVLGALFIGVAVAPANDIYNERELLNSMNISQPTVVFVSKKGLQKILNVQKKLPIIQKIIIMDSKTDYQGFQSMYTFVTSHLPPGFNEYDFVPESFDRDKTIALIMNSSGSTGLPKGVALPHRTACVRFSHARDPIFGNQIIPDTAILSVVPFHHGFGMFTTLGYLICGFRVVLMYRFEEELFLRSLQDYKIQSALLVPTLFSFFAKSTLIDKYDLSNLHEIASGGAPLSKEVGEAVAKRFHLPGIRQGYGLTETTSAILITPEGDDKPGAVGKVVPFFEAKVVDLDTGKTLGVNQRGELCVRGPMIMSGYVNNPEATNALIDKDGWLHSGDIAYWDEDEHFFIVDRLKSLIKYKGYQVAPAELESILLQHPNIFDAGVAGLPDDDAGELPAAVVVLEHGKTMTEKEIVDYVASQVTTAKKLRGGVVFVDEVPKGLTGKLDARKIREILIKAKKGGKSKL
Pf gamet viab: inhibitors of late stage P. falciparum gametocyte viability. P. falciparum stage V gametocytes, ATP luminescence, 24 h. inhibition, % at 10.9 µM. actives 0.065% (n = 150,000);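 active means inhibition above the mean plus 3 SD of compounds within the control limits, set per campaign, cut at about 38% in these data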
APP 5'UTR act: activates APP 5'UTR luciferase reporter | SH-SY5Y APP 5'UTR luciferase reporter, luminescence; zero percent = DMSO vehicle wells | activation, % at 2 µM | actives 1% (n = 190,000);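 active means activation above a set limit, based on mean plus 3 SD of controls, cut at about 140% in these data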
FLuc stim CS: firefly luciferase counter-screen for stimulation assays | ATPlite luciferase biochemical, luminescence, 10 min; 0 = ATP-free wells, 1 = DMSO control | 200,000 tested, under 10 active | activation factor at 10 µM | P08659 | AID 1027;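 active means luciferase activation factor, scaled between plate controls, of at least 2 with compound at 10 µM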
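System: cell-free luciferase reagent; medium: PBS as buffer for the ATP substrate; doses: test compounds dosed from 2 mM stocks in 100% DMSO; incubation: 10 min, room temperature; measured by: luminescence from luciferase reaction; read-out: luciferase activation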
NF-kB expr up: compounds increasing NF-kB expression in human neuronal cells; NF-kB reporter expression; stronger effect = higher value; fold change at 12.5 µM; actives 1.6% (n = 190,000); in the data active means fold change above about 3.3
A number is an active result.

What do the screens show for `CCn1c(/C=C/c2ccccc2)nc2ccccc21`?
STAT1 activator: 133; FLuc inhib CS: 87; APP 5'UTR act: 205; FLuc stim CS: inactive; NF-kB expr up: 7

How did Cc1ccc(NC(=O)c2ccc3c(c2)C(=O)N(CC2CCCO2)C3=O)cc1C (stereo unspecified) do in these assays?
STAT1 activator: inactive; FLuc inhib CS: inactive; Pf gamet viab: inactive; APP 5'UTR act: inactive; FLuc stim CS: inactive; NF-kB expr up: inactive

What do the screens show for `O=C(Nc1cccc2ccccc12)c1ccc([N+](=O)[O-])s1`?
STAT1 activator: inactive; FLuc inhib CS: inactive; Pf gamet viab: inactive; APP 5'UTR act: inactive; FLuc stim CS: inactive; NF-kB expr up: 3.8

Results for CCOc1cc(NC(=S)NC)c(OCC)cc1NC(=O)c1ccc(OC)cc1 ?
STAT1 activator: inactive; FLuc inhib CS: inactive; Pf gamet viab: inactive; APP 5'UTR act: inactive; FLuc stim CS: inactive; NF-kB expr up: inactive

What do the screens show for `COc1ccc(NC(=O)/C(Cl)=C(/Cl)S(=O)(=O)Cc2ccc(C)cc2)cn1`?
STAT1 activator: 133.4; FLuc inhib CS: inactive; APP 5'UTR act: inactive; FLuc stim CS: inactive; NF-kB expr up: inactive

Results for COc1ccc(NC(=O)c2cccnc2Nc2ccc(OC)cc2)cc1 ?
STAT1 activator: inactive; FLuc inhib CS: inactive; APP 5'UTR act: inactive; FLuc stim CS: inactive; NF-kB expr up: inactive

What do the screens show for `Cc1ccn2c(C(=O)CSc3ccccc3)c(C)nc2c1`?
STAT1 activator: inactive; FLuc inhib CS: inactive; Pf gamet viab: inactive; APP 5'UTR act: inactive; FLuc stim CS: inactive; NF-kB expr up: inactive

What do the screens show for `Fc1ccc(-c2csc(N3CCOCC3)n2)cc1`?
Pf gamet viab: inactive

How did O=C1/C(=C/c2cccs2)COc2ccccc21 do in these assays?
STAT1 activator: inactive; FLuc inhib CS: 71; Pf gamet viab: inactive; APP 5'UTR act: inactive; FLuc stim CS: inactive; NF-kB expr up: inactive

How did O=C(Nc1ccc(Oc2ccccc2)cc1)C1CCCO1 (stereo unspecified) do in these assays?
STAT1 activator: 132.4; FLuc inhib CS: inactive; APP 5'UTR act: inactive; FLuc stim CS: inactive; NF-kB expr up: inactive

Results for CCOC(=O)COc1nc(Nc2ccccc2C)nc(N(C)C)n1 ?
STAT1 activator: inactive; FLuc inhib CS: inactive; Pf gamet viab: inactive; APP 5'UTR act: inactive; FLuc stim CS: inactive; NF-kB expr up: inactive

How did Cc1ccc(/C=N/NC(=O)c2ccco2)s1 do in these assays?
STAT1 activator: inactive; FLuc inhib CS: inactive; Pf gamet viab: inactive; APP 5'UTR act: inactive; FLuc stim CS: inactive; NF-kB expr up: inactive

What do the screens show for `O=C(O)CCC(=O)Nc1ccc(-c2nc3ccc(C(=O)c4ccccc4)cc3[nH]2)cc1`?
Pf gamet viab: inactive

Results for Cc1ccc(CO/N=C/c2c(O)cc(C)oc2=O)cc1 ?
STAT1 activator: inactive; FLuc inhib CS: inactive; Pf gamet viab: inactive; APP 5'UTR act: inactive; FLuc stim CS: inactive; NF-kB expr up: inactive

How did CN(C)c1oc(-c2cccs2)nc1C#N do in these assays?
STAT1 activator: inactive; FLuc inhib CS: inactive; Pf gamet viab: inactive; APP 5'UTR act: inactive; FLuc stim CS: inactive; NF-kB expr up: inactive

What do the screens show for `S=C(NCCc1ccccc1)Nc1ccccn1`?
STAT1 activator: 133; FLuc inhib CS: inactive; Pf gamet viab: inactive; APP 5'UTR act: inactive; FLuc stim CS: inactive; NF-kB expr up: inactive

Results for S=C(NCCOCCOCCNC(=S)Nc1ccccc1)Nc1ccccc1 ?
STAT1 activator: inactive; FLuc inhib CS: inactive; Pf gamet viab: inactive; APP 5'UTR act: inactive; FLuc stim CS: inactive; NF-kB expr up: inactive

Results for CC(C)(C)c1ccc(C(=O)Nc2cccc3c(=O)[nH][nH]c(=O)c23)cc1 ?
STAT1 activator: inactive; FLuc inhib CS: 70; Pf gamet viab: inactive; APP 5'UTR act: inactive; FLuc stim CS: inactive; NF-kB expr up: inactive

What do the screens show for `COC(=O)c1ccc(-c2ccc(/C=N/N3C(=O)C4C5C=CC(C6CC56)C4C3=O)o2)cc1` (stereo unspecified)?
STAT1 activator: 137.6; FLuc inhib CS: inactive; APP 5'UTR act: inactive; FLuc stim CS: inactive; NF-kB expr up: inactive

Results for C(=N\Nc1nc2ccccc2[nH]1)/c1ccc2c(c1)OCO2 ?
STAT1 activator: 141; FLuc inhib CS: 55; Pf gamet viab: inactive; APP 5'UTR act: 149; FLuc stim CS: inactive; NF-kB expr up: 4.1

What do the screens show for `CC(C)c1ccc(Nc2ncccc2C(=O)O)cc1`?
STAT1 activator: 143; FLuc inhib CS: 67; Pf gamet viab: inactive; APP 5'UTR act: 140; FLuc stim CS: inactive; NF-kB expr up: inactive

How did S=C(Nc1ccccc1)Nc1nc2ccccc2n1CCOc1ccc(Br)cc1 do in these assays?
STAT1 activator: inactive; FLuc inhib CS: inactive; Pf gamet viab: inactive; APP 5'UTR act: inactive; FLuc stim CS: inactive; NF-kB expr up: inactive

Results for CCN=C1NN=C(c2cc(C)n(CCc3ccccc3)c2C)CS1 ?
STAT1 activator: inactive; FLuc inhib CS: inactive; Pf gamet viab: inactive; APP 5'UTR act: inactive; FLuc stim CS: inactive; NF-kB expr up: inactive

How did Cn1c(CSc2nc3ccccc3s2)nc2ccccc21 do in these assays?
STAT1 activator: 141.5; FLuc inhib CS: inactive; Pf gamet viab: inactive; APP 5'UTR act: inactive; FLuc stim CS: inactive; NF-kB expr up: inactive

Results for Cc1ccc2nc3cc([N+](=O)[O-])cc([N+](=O)[O-])c3cc2c1 ?
STAT1 activator: inactive; FLuc inhib CS: inactive; Pf gamet viab: inactive; APP 5'UTR act: inactive; FLuc stim CS: inactive; NF-kB expr up: 5.3

What do the screens show for `CC(C)Oc1ccc(Nc2ncnc3ccccc23)cc1`?
STAT1 activator: 144.3; FLuc inhib CS: inactive; Pf gamet viab: inactive; APP 5'UTR act: inactive; FLuc stim CS: inactive; NF-kB expr up: inactive

What do the screens show for `CN(C)c1ccc(N=Nc2ccccc2C(=O)OCC(=O)NC2CCCC2)cc1`?
STAT1 activator: inactive; FLuc inhib CS: 59; APP 5'UTR act: inactive; FLuc stim CS: inactive; NF-kB expr up: inactive

What do the screens show for `CCN(CC)c1ccc(/C=N/Nc2nc3ccccc3[nH]2)cc1`?
STAT1 activator: 172; FLuc inhib CS: inactive; Pf gamet viab: inactive; APP 5'UTR act: inactive; FLuc stim CS: inactive; NF-kB expr up: inactive

How did CC/C(=N/N=C(/CC)c1ccc(O)cc1)c1ccc(O)cc1 do in these assays?
Pf gamet viab: inactive

What do the screens show for `Cc1cc([N+](=O)[O-])ccc1NC(=O)CN1C2CCC1CC(NC(=O)NC13CC4CC(CC(C4)C1)C3)C2` (stereo unspecified)?
STAT1 activator: inactive; FLuc inhib CS: inactive; APP 5'UTR act: inactive; FLuc stim CS: inactive; NF-kB expr up: inactive

Results for CC(=O)Nc1ccc(-c2cc(-c3ccccc3)nc(-c3ccccc3)n2)cc1 ?
STAT1 activator: inactive; FLuc inhib CS: inactive; Pf gamet viab: inactive; APP 5'UTR act: inactive; FLuc stim CS: inactive; NF-kB expr up: inactive

Assay outcomes as filed in PubChem BioAssay.
